# ChEMBL document CHEMBL1143247, “Vesicular monoamine transporter substrate/inhibitor activity of MPTP/MPP+ derivatives: a structure-activity study” (J Med Chem, 2008)
# B1: Synaptic vesicular amine transporter (Bos taurus), Q27963 (protein)
# chain: MALSELALLRRLQESRHSRKLILFIVFLALLLDNMLLTVVVPIIPSYLYSIEHEKDALEIQTAKPGLTASAPGSFQNIFSYYDNSTMVTGNSTDHLQGALVHEATTQHMATNSSSASSDCPSEDKDLLNENVQVGLLFASKATVQLLTNPFIGLLTNRIGYPIPMFTGFCIMFISTVMFAFSRTYAFLLIARSLQGIGSSCSSVAGMGMLASVYTDDEERGNAMGIALGGLAMGVLVGPPFGSVLYEFVGKTAPFLVLAALVLLDGAIQLFVLQPSRVQPESQKGTPLTTLLRDPYILIAAGSICFANMGIAMLEPALPIWMMETMCSHKWQLGVAFLPASVSYLIGTNVFGILAHKMGRWLCALLGMIIVGMSILCIPLAKNIYGLIAPNFGVGFAIGMVDSSMMPIMGYLVDLRHVSVYGSVYAIADVAFCMGYAIGPSAGGAIAKAIGFPWLMTIIGIIDILFAPLCFFLRSPPAKEEKMAILMDHNCPIKTKMYTQNSSQSHPIGEDEESESD
# What was measured:
# [1] = target: Synaptic vesicular amine transporter (Bos taurus, UniProt Q27963); assay: Inhibition of dopamine uptake at VMAT in bovine chromaffin granule ghosts
# In short: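 Resealed bovine chromaffin granule ghosts preincubated 10 min at 30 °C in 0.3 M sucrose, 10 mM HEPES, 5 mM Mg-ATP, 5 mM MgSO₄, 100 µg/mL catalase, pH 7.0. Inhibitor then added for 2 min before starting uptake with DA. Aliquots taken at 6 min intervals, pelleted, washed and extracted in 0.1 M HClO₄. Intragranular catecholamines measured by HPLC-EC. Ki obtained by fitting typically 4–5 inhibitor × 6 DA concentrations to a competitive model. Errors are fitting standard errors.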
# [2] = target: Synaptic vesicular amine transporter (Bos taurus) (UniProt Q27963); assay: Ratio of Km for dopamine uptake at VMAT in bovine chromaffin granule ghosts to Ki for VMAT in bovine chromaffin granule ghosts
# In short: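 Ratio of Km for DA to Ki for the inhibitor. Both were determined on the same ghost preparation for each compound, to normalize day-to-day variation in DA Km between preparations. Ki comes from DA-uptake competition in resealed bovine chromaffin granule ghosts (5 mM Mg-ATP, pH 7.0, 30 °C, HPLC-EC read-out). Km for DA comes from initial uptake rates fitted to Michaelis–Menten.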
# [3] = substrate: COc1ccc(-c2cc[n+](C)cc2)cc1; assay: (§1) Activity of VMAT in bovine chromaffin granule ghosts assessed as drug uptake; conditions: Bos taurus
# In short: (§2)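 Resealed bovine adrenal chromaffin granule ghosts, prepared fresh from frozen membrane stores, preincubated 10 min at 30 °C in 0.3 M sucrose, 10 mM HEPES, 5 mM Mg-ATP, 5 mM MgSO₄, 100 µg/mL catalase, pH 7.0. Test substrate added without DA. Aliquots taken at 6 min intervals, diluted into ice-cold sucrose/HEPES, pelleted, washed, extracted with 0.1 M HClO₄. Intragranular substrate measured by HPLC-UV. Km and Vmax come from Michaelis–Menten fits of initial rates at 12 substrate concentrations.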
# [4] = substrate: CN1CC=C(c2ccccc2)CC1; assay: as §1; conditions: Bos taurus; in short: as §2
# [5] = substrate: C[n+]1ccc(-c2ccc(O)cc2)cc1; assay: as §1; conditions: Bos taurus; in short: as §2
# [6] = substrate: Cc1ccc(-c2cc[n+](C)cc2)cc1; assay: as §1; conditions: Bos taurus; in short: as §2
# [7] = substrate: C[n+]1ccc(-c2cccc(O)c2)cc1; assay: as §1; conditions: Bos taurus; in short: as §2
# [8] = substrate: C[n+]1ccc(-c2ccccc2)cc1; assay: as §1; conditions: Bos taurus; in short: as §2
Molecule,Ki [1],Dopamine Km / inhibitor Ki ratio [2],further results
Cc1c[n+](C)ccc1-c1ccc(O)cc1,65 µM,0.8,–
C[n+]1ccc(-c2ccc(F)cc2)cc1,51.3 µM,1,–
CN1CC=C(c2ccc(F)cc2)CC1,49.7 µM,0.9,–
COc1ccc(-c2cc[n+](C)cc2)cc1,106 µM,0.2,–
COc1cc2c(cc1OC)C1CC(=O)C(CC(C)C)CN1CC2 (centres undefined) [TETRABENAZINE],0.004 µM,–,–
CN1CC=C(c2cccc(Cl)c2)CC1,27.7 µM,1.6,–
C=C(C[n+]1ccc(C2CCCCC2)cc1)c1ccccc1,53 µM,0.7,–
C[n+]1cccc(-c2cccc(O)c2)c1,36.6 µM,1.2,–
C=C(C[n+]1ccc(-c2ccc(O)cc2)cc1)c1ccc(Br)cc1,0.5 µM,41.5,–
C[n+]1ccc(-c2cccc(O)c2)cc1,2.4 µM,9.7,–
C[n+]1ccc(-c2ccc(Cl)cc2)cc1,7.6 µM,5.8,–
C=C(C[n+]1ccc(-c2ccccc2)cc1)c1ccc(-c2ccccc2)cc1,4.5 µM,11.3,–
C=C(CN1CCN(c2ccccc2)CC1)c1ccccc1,1.4 µM,24.1,–
C=C(C[n+]1ccc(-c2cccc(O)c2)cc1)c1ccc(I)cc1,0.4 µM,55,–
CN1CC=C(c2ccc(O)cc2)CC1,134 µM,0.3,–
C=C(C[n+]1ccc(-c2ccc(OC)cc2)cc1)c1ccccc1,2.8 µM,8.7,–
Cc1ccccc1C1=CCN(C)CC1,38.4 µM,–,–
C[n+]1ccc(-c2ccc(C(F)(F)F)cc2)cc1,33.8 µM,1.3,–

Molecule,Ki [1],Dopamine Km / inhibitor Ki ratio [2],further results
CN1CC=C(c2cccc(O)c2)CC1,25.8 µM,1.7,–
C=C(CN1CCC(c2ccccc2)CC1)c1ccccc1,16.4 µM,1.8,–
Cc1ccccc1-c1cc[n+](C)cc1,95 µM,0.3,–
C[n+]1ccc(-c2ccc(O)cc2)cc1,82 µM,0.7,–
COC(=O)[C@H]1[C@H]2C[C@@H]3c4[nH]c5cc(OC)ccc5c4CCN3C[C@H]2C[C@@H](OC(=O)c2cc(OC)c(OC)c(OC)c2)[C@@H]1OC [RESERPINE],0.001 µM,–,–
CN1CC=C(c2ccccc2)CC1,52.5 µM,–,–
C[n+]1cccc(-c2ccc(O)cc2)c1,338 µM,0.1,–
C[n+]1ccc(-c2cccc(Cl)c2)cc1,46.3 µM,1.1,–
C[N+]1=CC=C(c2ccccc2)CC1,53 µM,0.7,–
CN1CC=C(c2ccccc2N)CC1,193 µM,0.1,–
C[n+]1ccc(-c2cccc(C(F)(F)F)c2)cc1,24.6 µM,1.8,–
C=C(C[n+]1ccc(-c2ccccc2)cc1)c1ccccc1,38.4 µM,0.9,–
Cc1ccc(-c2cc[n+](C)cc2)cc1,51.8 µM,1,–
C=C(C[n+]1ccc(-c2ccccc2)nc1)c1ccccc1,13.4 µM,2.7,–
C[n+]1ccc(-c2ccccc2)cc1,92 µM,–,–
COc1ccc2c3c([nH]c2c1)[C@H]1C[C@H]2[C@H](C[C@@H](O)[C@H](OC)[C@H]2C(=O)O)CN1CC3,10 µM,–,–
B1,–,–,Km [3]: 135 µM; Vmax [3]: 1.6 nmol/mg/min; Km [4]: 409 µM; Vmax [4]: 1.7 nmol/mg/min; Km [5]: 107 µM; Vmax [5]: 1.6 nmol/mg/min; Km [6]: 41.3 µM; Vmax [6]: 0.9 nmol/mg/min; Km [7]: 8.4 µM; Vmax [7]: 1.9 nmol/mg/min; Km [8]: 73 µM; Vmax [8]: 1.4 nmol/mg/min
